Measurements gathered from unrelated publications.
Each line is one published result; the experiments were not run side by side.
EGFR L858R: Epidermal growth factor receptor (EGFR, Homo sapiens, UniProt P00533, L858R)

| SMILES | target | assay | conditions | endpoint | value |
| --- | --- | --- | --- | --- | --- |
| CCCCC(=O)Nc1ccc(-c2ccc3ncn(CCC)c(=O)c3c2)cn1 | Epidermal growth factor receptor (EGFR, Homo sapiens, UniProt P00533, G719S) | binding, competition with immobilised ligand | 0.5 µM | remaining binding | 100% |
| CO[C@@H]1[C@H](N(C)C(=O)c2ccccc2)C[C@H]2O[C@]1(C)n1c3ccccc3c3c4c(c5c6ccccc6n2c5c31)C(=O)NC4 | Epidermal growth factor receptor (EGFR, Homo sapiens, UniProt P00533, A750P/del747-749) | enzyme activity, inhibitor | 1 µM | inhibition | 74% |
| Cc1ccc(NC(=O)c2ccnc(C(F)(F)F)c2)cc1-c1cc(OCCO)nc(N2CCOCC2)c1 | Epidermal growth factor receptor (EGFR, Homo sapiens, UniProt P00533, L861Q) | binding | 1 µM | remaining binding | 92% |
| C1=C/COCc2cc(ccc2OCCN2CCCC2)Nc2nccc(n2)-c2cccc(c2)COC/1 | EGFR L858R | binding | 0.1 µM | remaining binding | 71% |
| COc1ccc2oc(-c3ccc4nc(N)oc4c3)c/c(=N\c3ccccc3NC(=O)CCN)c2c1 | EGFR L858R | binding | 1 µM | remaining binding | 92% |
| CC#CC(=O)N1CCC[C@H]1c1nc(-c2ccc(C(=O)Nc3ccccn3)cc2)c2c(N)nccn12 | Epidermal growth factor receptor (EGFR, Homo sapiens, UniProt P00533, L858R/T790M) | enzyme activity, inhibitor | 1 µM | inhibition | 2% |
| CN1CCN(C(=O)c2ccc(NC(=O)Nc3ccc(N(C)c4ccnc(Nc5ccc(CS(C)(=O)=O)cc5)n4)cc3)cc2)CC1 | EGFR L858R | binding | 1 µM | remaining binding | 92% |
| C=CC(=O)N1CCC([C@@H]2CCNc3c(C(N)=O)c(-c4ccc(Oc5ccccc5)cc4)nn32)CC1 | Epidermal growth factor receptor (EGFR, Homo sapiens, UniProt P00533, G719C) | cell-free assay | 1 µM | inhibition | 92% |
| COc1ccc2[nH]c3c4[nH]c5ccc(OC)cc5c4c4c(c3c2c1)C(=O)NC4=O | EGFR L858R | binding | 1 µM | remaining binding | 50% |
